Active and inactive are the calls of the source. The rule behind the calls is not given here.

The values that follow come from ChEMBL document CHEMBL2321684, “Novel hybrids of optically active ring-opened 3-n-butylphthalide derivative and isosorbide as potential anti-ischemic stroke agents” (J Med Chem, 2013).

Series [1] has as its system Rattus norvegicus. Put plainly: Antiischemic activity in Sprague-Dawley rat assessed as reduction in middle cerebral artery occlusion-induced inflammatory infiltrates in brain at 80 mg/kg administered via gavage for 7 days prior to middle cerebral artery occlusion-challenge measured after 24 hrs by microscopic analysis. On the set-up: dose 80 mg/kg. It counts as functional, organism-based. The method in brief:
(§1)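 Male SD rats (280−320 g), n = 12 per group, dosed by gavage daily for 7 days in 0.5% CMC-Na vehicle. Sham animals received vehicle only. Two hours after the last dose, rats were anesthetized with chloral hydrate (300 mg/kg ip) and given MCAO for 2 h, then reperfused. Body temperature was held at 37 °C. All endpoints were read at 24 h post reperfusion.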

Series [2] deals with Rattus norvegicus. Put plainly: Antiischemic activity in Sprague-Dawley rat assessed as reduction in middle cerebral artery occlusion-induced water content in brain at 80 mg/kg administered via gavage for 7 days prior to middle cerebral artery occlusion-challenge measured after 24 hrs relative to control. Type of series: functional, organism-based. On the set-up: dose 80 mg/kg. The method in brief: as §1

In series [3] the test system is Rattus norvegicus. As to the kind of experiment: Antiischemic activity in Sprague-Dawley rat assessed as reduction in middle cerebral artery occlusion-induced neurological deficit scores at 340 mg/kg administered via gavage for 7 days prior to middle cerebral artery occlusion-challenge measured after 24 hrs relative to control. It counts as functional, organism-based. Also on record: dose 340 mg/kg. The essentials:
as §1

Series [4] in a line: Plasma concentration in ICR mouse at 680 mg/kg, po after 1 hrs by HPLC analysis. Type of series: ADME, organism-based. On the set-up: dose 680 mg/kg, route oral. The method in brief: (§2)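 Male ICR mice (30−35 g), n = 6 per time point, were given a single 680 mg/kg gavage dose and sacrificed at 0.5, 1, 2, 4 and 8 h. Brains were rinsed, weighed and homogenized in 3 volumes of saline. Plasma and homogenate were precipitated with 3 volumes of acetonitrile.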

Series [5] in a line: Plasma concentration in ICR mouse at 680 mg/kg, po after 0.5 hrs by HPLC analysis. It counts as ADME, organism-based. On the set-up: dose 680 mg/kg, route oral. The method in brief:
as §2

For series [6], the system named is Rattus norvegicus. As to the kind of experiment: Antithrombotic activity in Sprague-Dawley rat assessed as reduction in arteriovenous shunt-induced wet thrombus weight at 340 mg/kg, administered via gavage for 7 days prior to arteriovenous shunt-challenge measured up to 15 mins relative to control. It counts as functional, organism-based. Also on record: dose 340 mg/kg. The essentials:
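Male SD rats (250−280 g), n = 12 per group, dosed by gavage daily for 7 days in 0.5% CMC-Na. Two hours after the last dose, rats were anesthetized with chloral hydrate (300 mg/kg ip). A saline-filled 14 cm polyethylene catheter holding a 6 cm silk thread linked the left jugular vein and right carotid artery for 15 min. The thrombus was then weighed wet and dry. Results are mean ± SD, analysed by ANOVA/Tukey.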

Series [7] deals with Mus musculus. As to the kind of experiment: Antithrombotic activity in Swiss ICR mouse assessed as inhibition of collagen/adrenaline-induced acute systemic vascular thromboembolism at 680 mg/kg, po administered for 7 days prior to collagen/adrenaline-challenge measured up to 15 mins relative to control. Also on record: dose 680 mg/kg. It counts as functional, organism-based. The method in brief:
(§3)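 Male Swiss ICR mice (30−35 g), n = 15 per group, dosed by gavage daily for 7 days in DMSO vehicle. Two hours after the last dose, mice received collagen (0.21 mg/kg) plus adrenaline (44.5 μg/kg) iv. Survival was monitored for 15 min and reported as % surviving.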

Series [8] concerns Mus musculus. Put plainly: Antithrombotic activity in Swiss ICR mouse assessed as inhibition of collagen/adrenaline-induced acute systemic vascular thromboembolism at 160 mg/kg, po administered for 7 days prior to collagen/adrenaline-challenge measured up to 15 mins relative to control. On the set-up: dose 160 mg/kg. Type of series: functional, organism-based. The essentials: as §3

The nature of series [9]: Stability in artificial intestinal juice assessed as compound remaining at pH 6.8 after 2 hr by HPLC analysis. Type of series: physicochemical. The note with it: simulated gi fluid, pH 6.8, 2 h.
The nature of series [10]: Stability in artificial intestinal juice assessed as compound remaining at pH 6.8 measured immediately by HPLC analysis. It counts as physicochemical. The following applies: simulated gi fluid.
A short description of series [11]: Stability in artificial gastric juice assessed as compound remaining at pH 1.5 after 1 hr by HPLC analysis. Type of series: physicochemical. The note with it: simulated gi fluid, pH 1.5, 1 h.
A short description of series [12]: Stability in artificial gastric juice assessed as compound remaining at pH 1.5 measured immediately by HPLC analysis. It counts as physicochemical. The following applies: simulated gi fluid.
The subject of the next series is Platelet. As to the kind of experiment: Antiplatelet aggregation activity in rabbit platelets assessed as inhibition of ADP-induced platelet aggregation at 0.1 mM incubated for 5 mins prior to ADP-challenge measured within 5 mins by turbidimetric analysis. It counts as functional, cell-based. The following applies: Oryctolagus cuniculus. The method in brief: (§4)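 Rabbit carotid blood was citrated (3.8%, 9:1). PRP was adjusted with PPP to 400−450 × 10⁹ platelets/L. PRP was preincubated with compound or DMSO for 5 min at 37 °C, then aggregation was induced with ADP at 10 μM. Maximum aggregation rate was recorded over 5 min using Born's turbidimetry. Inhibition % was calculated versus vehicle; n = 6, mean ± SD.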

Series [13] is described as follows: Antiplatelet aggregation activity in rabbit platelets assessed as inhibition of ADP-induced platelet aggregation at 1 mM incubated for 5 mins prior to ADP-challenge measured within 5 mins by Born's turbidimetric analysis relative to control. It counts as functional. The following applies: Oryctolagus cuniculus. The method in brief:
as §4

One may read the inhibition as the percentage by which the read-out fell short of the control. For the compound `CCCC[C@H](OC(=O)CN1CCN(C)CC1)c1ccccc1C(=O)O[C@H]1CO[C@H]2[C@@H]1OC[C@H]2OC(=O)c1ccccc1[C@H](CCCC)OC(=O)CN1CCN(C)CC1`, the result in the series with Rattus norvegicus [1], in the series on Rattus norvegicus [2], with Rattus norvegicus [3], with Rattus norvegicus [6], with Mus musculus [7] and in the series on Mus musculus [8] was Active. Also, the concentration at 1 h in [4] was 241 ng/mL. This compound returned a concentration at 0.5 h in series [5] of 320 ng/mL. For the same compound, the Stability in series [9] was 5.04 µM; in series [10], 4.97 µM; in series [11], 4.89 µM; in [12], 4.92 µM. Further, the inhibition result with Platelet is “Active”. For the same compound, the inhibition at 1000 µM in series [13] was determined as 50.1%.
